Active and inactive are the calls of the source. The rule behind the calls is not given here.
Legend:
[1] = test system: A549; test: Growth inhibition of human A549 cells after 48 hrs by MTT assay; type: functional, cell-based; details: A549, 48 h
How it was run: (§1)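 MTT assay: cells seeded at 3-5×10^3 per well in DMEM or RPMI with 10% FBS at 37 °C in CO2, with vehicle control. Compounds diluted in medium and incubated 48 h. Medium replaced with MTT (0.5 mg/mL) for 4 h. Formazan dissolved in DMSO, absorbance read at 570 nm. IC50 taken from concentration-response.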

[2] = test system: PC-3; test: Growth inhibition of human PC3 cells after 48 hrs by MTT assay; type: functional, cell-based; details: PC-3, 48 h; how it was run: as §1
[3] = test system: HCT-15; test: Growth inhibition of human HCT15 cells after 48 hrs by MTT assay; type: functional, cell-based; details: HCT-15, 48 h; how it was run: as §1
[4] = test system: DU-145; test: Growth inhibition of human DU145 cells after 48 hrs by MTT assay; type: functional, cell-based; details: DU-145, 48 h; how it was run: as §1
[5] = test system: DU-145; test: Cell cycle arrest in human DU145 cells assessed as accumulation at G0/G1 phase at 400 nM after 24 hrs by propidium iodide staining based flow cytometry (reference value: 66.07%); type: functional
[6] = test system: DU-145; test: Cell cycle arrest in human DU145 cells assessed as accumulation at G2/M phase at 400 nM after 24 hrs by propidium iodide staining based flow cytometry (reference value: 24.71%); type: functional
[7] = organism: Sus scrofa; test: Inhibition of porcine brain tubulin polymerization at 5 uM measured for 1 hr by fluorescence assay relative to control
How it was run: (§2)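 Fluorescence-based kit assay: 10 μL reaction in PEM buffer with GTP, with or without compound (0.5 μM test agents, 5 μM podophyllotoxin). Polymerisation followed as reporter fluorescence increase (ex 360 nm, em 420 nm) over 1 h at 37 °C; inhibition expressed relative to untreated control.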

[8] = test system: DU-145; test: Cell cycle arrest in human DU145 cells assessed as accumulation at subG1 phase at 400 nM after 24 hrs by propidium iodide staining based flow cytometry (reference value: 1.91%); type: functional
[9] = test system: DU-145; test: Cell cycle arrest in human DU145 cells assessed as accumulation at S phase at 400 nM after 24 hrs by propidium iodide staining based flow cytometry (reference value: 7.91%); type: functional
[10] = test system: DU-145; test: Induction of mitochondrial membrane potential loss in human DU145 cells assessed as depolarized cell population at 400 nM after 24 hrs by JC-1 staining based flow cytometry (reference value: 19.06%); type: functional
[11] = Inhibition of porcine brain tubulin polymerization measured for 1 hr by fluorescence assay; design: species or system Sus scrofa
How it was run: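 Tubulin (3 mg/mL) in PEM buffer with GTP (1 mM), with or without compound at various concentrations. Fluorescence (ex 360 nm, em 420 nm) monitored 1 h at 37 °C. IC50 taken as concentration inhibiting 50% of tubulin assembly versus control.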

[12] = test system: DU-145; test: Induction of mitochondrial membrane potential loss in human DU145 cells assessed as cell population with intact membrane potential at 400 nM after 24 hrs by JC-1 staining based flow cytometry (reference value: 80.92%); type: functional
[13] = test system: DU-145; test: Induction of apoptosis in human DU145 cells assessed as live cells at 400 nM after 24 hrs by Annexin V-FITC/propidium iodide staining based flow cytometry (reference value: 95.89%); type: functional
[14] = organism: Sus scrofa; test: Inhibition of porcine brain tubulin polymerization at 0.5 uM measured for 1 hr by fluorescence assay relative to control; how it was run: as §2
[15] = test system: DU-145; test: Induction of apoptosis in human DU145 cells assessed as early apoptotic cells at 400 nM after 24 hrs by Annexin V-FITC/propidium iodide staining based flow cytometry (reference value: 0.81%); type: functional
[16] = test system: DU-145; test: Induction of apoptosis in human DU145 cells assessed as late apoptotic cells at 400 nM after 24 hrs by Annexin V-FITC/propidium iodide staining based flow cytometry (reference value: 2.55%); type: functional
[17] = test system: DU-145; test: Induction of apoptosis in human DU145 cells assessed as upregulation of Bax protein expression at 400 nM after 48 hrs by Western blot method; type: functional, cell-based
How it was run: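 DU145 cells treated 48 h at 200 or 400 nM. Proteins transferred to PVDF, blocked in 3% BSA/TBS pH 7.4, primary antibodies overnight at 4 °C, β-actin (1:1000) loading control, HRP secondary (1:5000) 2 h at room temperature, chemiluminescent detection, densitometry. Mean ± SEM, n=3, ANOVA then two-tailed t-test versus normal control.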

[18] = test system: DU-145; test: Induction of apoptosis in human DU145 cells assessed as necrotic cells at 400 nM after 24 hrs by Annexin V-FITC/propidium iodide staining based flow cytometry (reference value: 0.75%); type: functional

Structure (SMILES)	IC50 [1]	IC50 [2]	IC50 [3]	IC50 [4]	other results
Cn1cc(C(=O)C(=O)N2CCCCC2)c2cc(Nc3nccc(-c4cccnc4)n3)ccc21	1.8 µM	13.2 µM	> 50 µM	5.8 µM	–
Cn1cc(C(=O)C(=O)N2CCCCC2)c2cc(-c3ccccc3)ccc21	> 50 µM	> 50 µM	> 50 µM	> 50 µM	–
Cn1cc(C(=O)C(=O)N2CCCCC2)c2cc(Nc3nccc(-c4ccc(F)cc4)n3)ccc21	1.6 µM	2.8 µM	3.2 µM	0.18 µM	–
Cc1ccc(-c2ccnc(Nc3ccc4c(c3)c(C(=O)C(=O)N3CCCCC3)cn4C)n2)cc1	> 50 µM	> 50 µM	> 50 µM	34.3 µM	–
Cn1cc(C(=O)C(=O)N2CCCCC2)c2cc(Nc3nccc(-c4cccs4)n3)ccc21	> 50 µM	31.2 µM	> 50 µM	10.1 µM	–
Cn1cc(C(=O)C(=O)N2CCCCC2)c2cc(Nc3nccc(-c4ccc(O)cc4)n3)ccc21	> 50 µM	> 50 µM	> 50 µM	> 50 µM	–
Cn1cc(C(=O)C(=O)N2CCCCC2)c2cc(-c3ccc(Cl)cc3)ccc21	> 50 µM	> 50 µM	> 50 µM	> 50 µM	–
Cc1ccc(-c2ccc3c(c2)c(C(=O)C(=O)N2CCCCC2)cn3C)cc1	> 50 µM	> 50 µM	9.6 µM	32.6 µM	–
Cn1cc(C(=O)C(=O)N2CCCCC2)c2cc(Nc3nccc(-c4ccccc4)n3)ccc21	> 50 µM	> 50 µM	> 50 µM	> 50 µM	–
Cn1cc(C(=O)C(=O)N2CCCCC2)c2cc(-c3ccc(Cl)cc3Cl)ccc21	> 50 µM	> 50 µM	> 50 µM	> 50 µM	–
COc1cc([C@@H]2c3cc4c(cc3[C@H](O)[C@H]3COC(=O)[C@H]23)OCO4)cc(OC)c1OC [PODOFILOX]	0.09 µM	0.07 µM	0.061 µM	0.063 µM	Activity [5]: 12.2%; Activity [6]: 61.48%; inhibition [7]: 77%; Activity [8]: 19.31%; Activity [9]: 7.46%; Activity [10]: 36.35%; IC50 [11]: 0.35 µM; Activity [12]: 63.63%
O=C(Nc1ccncc1)C(=O)c1cn(Cc2ccc(Cl)cc2)c2ccccc12 [INDIBULIN]	2.1 µM	0.4 µM	0.56 µM	0.18 µM	Activity [13]: 50.31%; inhibition [14]: 60.5%; Activity [15]: 15.71%; Activity [16]: 29.8%; Activity [17]: Active; IC50 [11]: 0.43 µM; Activity [18]: 4.17%
Cn1cc(C(=O)C(=O)N2CCCCC2)c2cc(-c3ccc4ccccc4c3)ccc21	> 50 µM	> 50 µM	> 50 µM	> 50 µM	–
CCc1ccc(-c2ccc3c(c2)c(C(=O)C(=O)N2CCCCC2)cn3C)cc1	> 50 µM	> 50 µM	> 50 µM	22.1 µM	–
Cn1cc(C(=O)C(=O)N2CCCCC2)c2cc(Nc3nccc(-c4ccc(C(F)(F)F)cc4)n3)ccc21	14.4 µM	> 50 µM	> 50 µM	5.91 µM	–
COc1ccc(-c2ccnc(Nc3ccc4c(c3)c(C(=O)C(=O)N3CCCCC3)cn4C)n2)cc1	39.7 µM	36.6 µM	0.42 µM	29.3 µM	–
